The source made the active and inactive calls. No cut-off for these calls is given here.
Legend:
Leishmania infantum = assay: Growth inhibition of luciferase expressing Leishmania infantum axenic amastigotes infected in human THP1 cells at 10 uM measured after 72 hrs by steady-glo luminescence assay relative to control; type: organism-based; conditions: leishmania infantum, 72 h, 10 µM
[1] = biological target: Voltage-gated inwardly rectifying potassium channel KCNH2 (Homo sapiens, UniProt Q12809); assay: Displacement of Tracer Red from human ERG by fluorescence polarization assay
Sequence of Voltage-gated inwardly rectifying potassium channel KCNH2 (Q12809 whole entry): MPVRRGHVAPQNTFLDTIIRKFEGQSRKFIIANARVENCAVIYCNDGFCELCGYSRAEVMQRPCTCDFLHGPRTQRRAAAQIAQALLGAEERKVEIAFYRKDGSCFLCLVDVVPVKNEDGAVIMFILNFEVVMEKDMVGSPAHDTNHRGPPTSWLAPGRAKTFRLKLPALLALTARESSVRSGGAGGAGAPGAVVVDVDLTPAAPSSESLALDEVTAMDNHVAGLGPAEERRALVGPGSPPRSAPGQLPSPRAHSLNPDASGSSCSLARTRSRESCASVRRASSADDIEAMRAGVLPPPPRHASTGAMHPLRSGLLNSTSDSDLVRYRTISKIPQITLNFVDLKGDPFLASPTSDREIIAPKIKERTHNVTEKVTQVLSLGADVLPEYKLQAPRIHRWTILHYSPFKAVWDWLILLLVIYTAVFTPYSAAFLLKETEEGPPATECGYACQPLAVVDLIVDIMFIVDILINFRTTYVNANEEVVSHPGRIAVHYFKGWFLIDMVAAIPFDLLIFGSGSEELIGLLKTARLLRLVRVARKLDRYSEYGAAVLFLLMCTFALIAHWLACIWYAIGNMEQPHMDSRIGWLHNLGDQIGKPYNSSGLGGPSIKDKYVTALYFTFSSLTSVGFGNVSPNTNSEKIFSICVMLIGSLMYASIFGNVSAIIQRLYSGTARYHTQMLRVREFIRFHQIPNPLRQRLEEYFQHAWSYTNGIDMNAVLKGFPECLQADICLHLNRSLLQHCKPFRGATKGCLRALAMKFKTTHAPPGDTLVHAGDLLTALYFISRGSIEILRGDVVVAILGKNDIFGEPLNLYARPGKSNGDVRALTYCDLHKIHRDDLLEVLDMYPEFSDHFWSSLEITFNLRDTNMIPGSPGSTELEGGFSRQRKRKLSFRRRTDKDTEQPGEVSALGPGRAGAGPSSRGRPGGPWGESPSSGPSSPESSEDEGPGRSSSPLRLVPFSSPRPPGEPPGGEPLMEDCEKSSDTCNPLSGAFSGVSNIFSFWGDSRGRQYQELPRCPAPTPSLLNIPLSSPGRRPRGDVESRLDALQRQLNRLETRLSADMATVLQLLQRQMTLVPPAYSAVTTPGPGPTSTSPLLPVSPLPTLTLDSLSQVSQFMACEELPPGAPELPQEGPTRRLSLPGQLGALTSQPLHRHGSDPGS

Cytochrome P450 2C9 = Cytochrome P450 2C9 (Homo sapiens, UniProt P11712); assay: Inhibition of human CYP2C9 expressed in baculovirus infected insect cells using beetle D-luciferin as substrate preincubated for 30 mins followed by NADPH addition and measured after 30 mins by CYP450-Glo assay
Sequence of Cytochrome P450 2C9 (P11712 whole entry): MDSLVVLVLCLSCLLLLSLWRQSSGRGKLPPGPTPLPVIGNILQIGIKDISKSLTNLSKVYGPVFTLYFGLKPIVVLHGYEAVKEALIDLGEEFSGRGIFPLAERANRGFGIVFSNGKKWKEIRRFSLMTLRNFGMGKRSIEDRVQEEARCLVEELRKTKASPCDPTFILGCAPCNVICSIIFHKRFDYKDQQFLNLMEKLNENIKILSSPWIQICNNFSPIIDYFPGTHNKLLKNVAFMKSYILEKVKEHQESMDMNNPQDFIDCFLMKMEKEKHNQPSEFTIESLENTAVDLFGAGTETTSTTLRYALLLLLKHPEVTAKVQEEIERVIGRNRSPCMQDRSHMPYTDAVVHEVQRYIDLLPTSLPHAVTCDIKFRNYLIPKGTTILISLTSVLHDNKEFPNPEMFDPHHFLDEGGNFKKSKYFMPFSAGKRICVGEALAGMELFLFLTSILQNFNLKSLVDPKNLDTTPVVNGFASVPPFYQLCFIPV

Cytochrome P450 2C19 = Cytochrome P450 2C19 (Homo sapiens, UniProt P33261); assay: Inhibition of human CYP2C19 expressed in baculovirus infected insect cells using beetle D-luciferin as substrate preincubated for 30 mins followed by NADPH addition and measured after 30 mins by CYP450-Glo assay
Sequence of Cytochrome P450 2C19 (P33261 whole entry): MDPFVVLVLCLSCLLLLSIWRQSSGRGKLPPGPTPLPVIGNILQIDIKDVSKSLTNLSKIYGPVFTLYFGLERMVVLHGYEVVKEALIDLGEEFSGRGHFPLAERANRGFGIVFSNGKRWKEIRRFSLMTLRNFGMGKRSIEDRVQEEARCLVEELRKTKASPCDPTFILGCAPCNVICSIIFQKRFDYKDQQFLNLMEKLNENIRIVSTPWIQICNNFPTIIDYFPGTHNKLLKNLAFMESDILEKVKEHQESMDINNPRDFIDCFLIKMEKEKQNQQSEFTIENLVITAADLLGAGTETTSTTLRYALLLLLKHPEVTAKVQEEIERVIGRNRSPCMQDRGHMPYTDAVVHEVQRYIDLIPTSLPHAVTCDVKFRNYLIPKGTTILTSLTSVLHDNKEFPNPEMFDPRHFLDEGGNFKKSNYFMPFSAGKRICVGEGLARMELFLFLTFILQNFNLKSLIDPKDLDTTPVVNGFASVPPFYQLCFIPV

Cytochrome P450 2D6 = Cytochrome P450 2D6 (Homo sapiens, UniProt P10635); assay: Inhibition of human CYP2D6 expressed in baculovirus infected insect cells using beetle D-luciferin as substrate preincubated for 30 mins followed by NADPH addition and measured after 30 mins by CYP450-Glo assay
Sequence of Cytochrome P450 2D6 (P10635 whole entry): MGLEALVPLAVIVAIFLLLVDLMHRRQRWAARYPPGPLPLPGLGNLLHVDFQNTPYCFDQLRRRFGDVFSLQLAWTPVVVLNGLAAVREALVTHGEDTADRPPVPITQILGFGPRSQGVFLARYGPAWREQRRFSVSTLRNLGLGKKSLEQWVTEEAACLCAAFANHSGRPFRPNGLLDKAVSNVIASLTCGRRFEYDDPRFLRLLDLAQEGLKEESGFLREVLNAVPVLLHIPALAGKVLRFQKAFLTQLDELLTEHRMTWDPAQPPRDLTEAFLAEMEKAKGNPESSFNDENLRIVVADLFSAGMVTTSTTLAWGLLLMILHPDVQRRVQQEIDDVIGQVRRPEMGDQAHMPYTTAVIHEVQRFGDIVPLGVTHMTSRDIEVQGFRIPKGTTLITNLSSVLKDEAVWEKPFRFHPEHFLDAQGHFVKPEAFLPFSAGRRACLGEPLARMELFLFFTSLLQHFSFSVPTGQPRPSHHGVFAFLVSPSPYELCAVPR

Cytochrome P450 3A4 = Cytochrome P450 3A4 (Homo sapiens, UniProt P08684); assay: Inhibition of human CYP3A4 expressed in baculovirus infected insect cells using beetle D-luciferin as substrate preincubated for 30 mins followed by NADPH addition and measured after 30 mins by CYP450-Glo assay
Sequence of Cytochrome P450 3A4 (P08684 whole entry): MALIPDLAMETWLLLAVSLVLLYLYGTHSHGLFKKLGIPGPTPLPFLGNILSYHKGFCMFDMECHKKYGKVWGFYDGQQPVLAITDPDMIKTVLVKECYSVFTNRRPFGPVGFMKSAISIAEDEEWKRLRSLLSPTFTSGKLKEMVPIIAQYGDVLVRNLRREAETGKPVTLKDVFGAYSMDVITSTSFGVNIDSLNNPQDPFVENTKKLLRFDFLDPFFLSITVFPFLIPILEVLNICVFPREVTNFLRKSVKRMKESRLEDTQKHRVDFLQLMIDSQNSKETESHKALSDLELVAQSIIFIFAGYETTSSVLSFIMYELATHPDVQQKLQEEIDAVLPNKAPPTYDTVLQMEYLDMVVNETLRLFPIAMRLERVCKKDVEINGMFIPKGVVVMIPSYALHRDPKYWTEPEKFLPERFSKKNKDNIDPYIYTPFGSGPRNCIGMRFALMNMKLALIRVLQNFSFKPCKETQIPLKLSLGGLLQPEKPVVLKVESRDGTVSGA

[2] = Cytotoxicity against human A549 cells after 48 hrs by Celltiter-glo assay; type: cell-based
[3] = Cytotoxicity against human THP1 cells after 72 hrs by MTT assay; type: cell-based, THP-1; conditions: read-out: NOAEL
[4] = Mitochondrial toxicity in human 786-O cells measured after 6 hrs by MitoTracker Red chloromethyl-X-rosamine based assay; type: cell-based, 786-0
hERG = assay: Selectivity index ratio of IC50 for human ERG to EC50 for growth inhibition of Trypanosoma brucei bloodstream forms; type: toxicity; conditions: read-out: Ratio IC50/EC50
[5] = Thermodynamic solubility of the compound in phosphate buffered saline/10%DMSO after 24 hrs by spectrophotometric method; type: physicochemical; conditions: read-out: Therm_solubility
In short: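 Over-saturated suspensions (theoretical maximum 100 µg/mL) in water, PBS, PBS + 10% DMSO or PBS + 50% DMSO were stirred at 1200 rpm for 24 h at 25 °C. They were filtered at 0.2 µm and diluted 1:1 with ACN. Concentration was quantified by UV using a molar extinction coefficient determined at 340 nm.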

CYP2C19 = assay: Selectivity index ratio of IC50 for CYP2C19 (unknown origin) to EC50 for growth inhibition of Trypanosoma brucei bloodstream forms; type: toxicity; conditions: read-out: Ratio IC50/EC50
[6] = Selectivity index ratio of IC50 for mitochondrial toxicity in human 786-O cells to EC50 for growth inhibition of Trypanosoma brucei bloodstream forms; type: cell-based; conditions: read-out: Ratio IC50/EC50
[7] = Selectivity index ratio of GI50 for human A549 cells to EC50 for growth inhibition of Trypanosoma brucei bloodstream forms; type: toxicity; conditions: read-out: Ratio GI50/EC50
[8] = Selectivity index ratio of GI50 for human U2OS cells to EC50 for growth inhibition of Trypanosoma brucei bloodstream forms; type: toxicity; conditions: read-out: Ratio GI50/EC50
[9] = Selectivity index ratio of NOAEL for human THP1 cells to EC50 for growth inhibition of Trypanosoma brucei bloodstream forms; type: toxicity; conditions: read-out: Selectivity Index
[10] = Cmax in BALB/c mouse at 1 mg/kg, iv by LC-MS analysis; type: ADME, organism-based; design: dose 1 mg/kg, route intravenous; conditions: in vivo
In short: (§1)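 Snapshot PK in healthy BALB/c mice. Free compound given in 8% DMSO at 1 mg/kg IV or 20 mg/kg per os; for the formulated arm it was solubilized with hydroxypropyl-β-cyclodextrin (50%) and given at 20 mg/kg per os. Plasma levels were quantified by LC-MS on a C18 column with triple-quadrupole ESI detection in positive ion mode.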

[11] = Cmax in BALB/c mouse at 20 mg/kg, po co-formulated with hydroxypropyl-beta-cyclodextrin by LC-MS analysis; type: ADME, organism-based; design: dose 20 mg/kg, route oral; conditions: in vivo; in short: as §1
[12] = AUC in BALB/c mouse at 20 mg/kg, po co-formulated with hydroxypropyl-beta-cyclodextrin by LC-MS analysis; type: ADME, organism-based; conditions: in vivo; in short: as §1
[13] = Half-life in BALB/c mouse at 1 mg/kg, iv by LC-MS analysis; type: ADME, organism-based; conditions: in vivo; in short: as §1
[14] = Half-life in BALB/c mouse at 20 mg/kg, po by LC-MS analysis; type: ADME, organism-based; conditions: in vivo; in short: as §1
[15] = test system: Trypanosoma brucei brucei; assay: Antitrypanosomal activity against red-shifted luciferase expressing Trypanosoma brucei brucei GVR35 infected in BALB/c mouse assessed as reduction in parasite infection at 40 mg/kg, po administered twice a day as suspension in hydroxypropyl-beta-cyclodextrin solution by bioluminescence assay; type: functional, organism-based
In short: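 T. b. brucei GVR35 (luciferase-expressing) was given IP to BALB/c mice as blood carrying 1 x 10⁵ parasites from a donor mouse at first-peak parasitemia; controls received PBS. Compound was given orally as a suspension in (2-hydroxypropyl)-β-cyclodextrin solution at 40 mg/kg twice daily. […] Parasite load was read by bioluminescence imaging after subcutaneous D-luciferin under isoflurane, as total flux per ROI.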

[16] = Selectivity ratio of IC50 for Leishmania major pteridine reductase 1 to IC50 for N-terminal His-tagged Trypanosoma brucei pteridine reductase 1
[17] = Ratio of Cmax BALB/c mouse at 20 mg/kg, po co-formulated with hydroxypropyl-beta-cyclodextrin to EC50 for Trypanosoma brucei bloodstream forms; type: ADME, organism-based; conditions: in vivo

IC50 (Cytochrome P450 2C9): > 25 µM
IC50 (Cytochrome P450 2C19): > 25 µM
IC50 (Cytochrome P450 2D6): 10 to 25 µM
IC50 (Cytochrome P450 3A4): > 25 µM
solubility thermodynamic at 24 h [5]: > 100 µg/mL
Cmax [10]: 1630 ng/mL
Cmax [11]: 13 µM
AUC [12]: 7930 ng·h/mL
half-life [13]: 3.45 h
half-life [14]: 43.5 h
Ratio IC50 [16]: 2 to 100
Ratio [17]: 1.9
Structure (SMILES): Nc1nc2ccc(C(=O)NCc3ccccc3)cc2s1
growth inhibition (GI) (Leishmania infantum): Non-Toxic
IC50 [1]: > 25 µM
GI50 at 48 h [2]: > 25 µM
MNTC at 72 h [3]: > 25 µM
IC50 at 6 h [4]: > 25 µM
selectivity ratio (hERG): > 10
selectivity ratio (CYP2C19): > 10
selectivity ratio [6]: > 10
selectivity ratio [7]: > 10
selectivity ratio [8]: > 10
selectivity ratio [9]: > 10
Activity [15]: inactive
